The record followed here is ChEMBL document CHEMBL1268956, “3-Urea-1-(phenylmethyl)-pyridones as novel, potent, and selective EP3 receptor antagonists” (Bioorg Med Chem Lett, 2010).

Test [1] has as its target T1, Prostaglandin E2 receptor EP3 subtype (Homo sapiens, UniProt P43115).
T1 sequence (P43115 whole entry): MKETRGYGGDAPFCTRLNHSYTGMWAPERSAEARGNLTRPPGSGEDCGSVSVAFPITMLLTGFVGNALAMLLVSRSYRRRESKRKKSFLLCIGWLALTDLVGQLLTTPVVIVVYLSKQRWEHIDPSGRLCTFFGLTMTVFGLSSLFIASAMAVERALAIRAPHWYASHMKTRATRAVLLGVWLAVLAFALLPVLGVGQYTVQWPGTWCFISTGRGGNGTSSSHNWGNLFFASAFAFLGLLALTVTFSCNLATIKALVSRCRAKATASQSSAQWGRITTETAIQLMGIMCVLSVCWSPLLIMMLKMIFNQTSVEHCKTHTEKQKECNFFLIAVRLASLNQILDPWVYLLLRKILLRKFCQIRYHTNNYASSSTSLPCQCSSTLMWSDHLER
The experiment in a line: Antagonist activity at human EP3 receptor expressed in human U2OS cells assessed as inhibition of PGE2-induced intracellular calcium mobilization by FLIPR assay. It counts as functional, cell-based.

In test [2] the target is T2, Prostaglandin E2 receptor EP1 subtype (Homo sapiens, UniProt P34995).
T2 sequence (P34995 whole entry): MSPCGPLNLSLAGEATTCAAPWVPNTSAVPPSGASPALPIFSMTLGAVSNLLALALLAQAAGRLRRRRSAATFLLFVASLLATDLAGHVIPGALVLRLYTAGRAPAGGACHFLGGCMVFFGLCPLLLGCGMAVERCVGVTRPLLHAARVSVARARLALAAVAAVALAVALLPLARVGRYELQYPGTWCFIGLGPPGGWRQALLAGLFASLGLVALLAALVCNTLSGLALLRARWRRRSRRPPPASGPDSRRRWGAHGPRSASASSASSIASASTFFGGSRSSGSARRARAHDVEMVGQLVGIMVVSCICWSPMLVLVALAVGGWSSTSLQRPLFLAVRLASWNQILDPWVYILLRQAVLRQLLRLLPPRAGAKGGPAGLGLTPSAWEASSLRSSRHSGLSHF
The experiment in a line: Displacement of radioligand from human EP1 receptor.

Test [3] addresses Prostaglandin F2-alpha receptor (Homo sapiens, UniProt P43088). The experiment in a line: Displacement of radioligand from human FP receptor.
Test [4] addresses T3, Prostaglandin E2 receptor EP3 subtype (Rattus norvegicus, UniProt P34980).
T3 sequence (P34980 whole entry): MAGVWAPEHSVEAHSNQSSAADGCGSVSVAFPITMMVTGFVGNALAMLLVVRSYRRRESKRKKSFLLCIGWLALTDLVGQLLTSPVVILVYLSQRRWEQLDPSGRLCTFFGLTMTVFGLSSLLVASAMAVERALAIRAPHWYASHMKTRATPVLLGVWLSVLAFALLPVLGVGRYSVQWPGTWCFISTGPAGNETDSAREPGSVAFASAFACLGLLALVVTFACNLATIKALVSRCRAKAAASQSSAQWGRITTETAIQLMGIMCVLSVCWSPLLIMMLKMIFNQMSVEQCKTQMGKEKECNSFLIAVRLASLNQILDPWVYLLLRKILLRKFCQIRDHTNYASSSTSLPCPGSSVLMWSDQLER
The experiment in a line: Inhibition of rat EP3 receptor.

The target of test [5] is Prostaglandin E2 receptor EP4 subtype (Homo sapiens, UniProt P35408). Kind of test: Displacement of radioligand from human EP4 receptor.
Test [6] concerns the target Prostaglandin D2 receptor (Homo sapiens) (UniProt Q13258). The experiment in a line: Displacement of radioligand from human DP receptor.
The target in a further test is T4, Thromboxane A2 receptor (Homo sapiens, UniProt P21731).
T4 sequence (P21731 whole entry): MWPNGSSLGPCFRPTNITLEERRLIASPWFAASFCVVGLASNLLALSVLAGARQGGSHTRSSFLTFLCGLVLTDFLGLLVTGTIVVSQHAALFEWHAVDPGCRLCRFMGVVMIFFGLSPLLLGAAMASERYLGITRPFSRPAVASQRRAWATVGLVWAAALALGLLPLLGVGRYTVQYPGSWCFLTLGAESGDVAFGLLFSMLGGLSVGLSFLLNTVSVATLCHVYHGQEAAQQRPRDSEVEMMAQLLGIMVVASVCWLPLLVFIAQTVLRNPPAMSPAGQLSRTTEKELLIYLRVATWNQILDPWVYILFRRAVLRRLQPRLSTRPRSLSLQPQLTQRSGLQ
Kind of test: Displacement of radioligand from human TP receptor.

A further test deals with T5, Cytochrome P450 1A2 (Homo sapiens, UniProt P05177).
T5 sequence (P05177 whole entry): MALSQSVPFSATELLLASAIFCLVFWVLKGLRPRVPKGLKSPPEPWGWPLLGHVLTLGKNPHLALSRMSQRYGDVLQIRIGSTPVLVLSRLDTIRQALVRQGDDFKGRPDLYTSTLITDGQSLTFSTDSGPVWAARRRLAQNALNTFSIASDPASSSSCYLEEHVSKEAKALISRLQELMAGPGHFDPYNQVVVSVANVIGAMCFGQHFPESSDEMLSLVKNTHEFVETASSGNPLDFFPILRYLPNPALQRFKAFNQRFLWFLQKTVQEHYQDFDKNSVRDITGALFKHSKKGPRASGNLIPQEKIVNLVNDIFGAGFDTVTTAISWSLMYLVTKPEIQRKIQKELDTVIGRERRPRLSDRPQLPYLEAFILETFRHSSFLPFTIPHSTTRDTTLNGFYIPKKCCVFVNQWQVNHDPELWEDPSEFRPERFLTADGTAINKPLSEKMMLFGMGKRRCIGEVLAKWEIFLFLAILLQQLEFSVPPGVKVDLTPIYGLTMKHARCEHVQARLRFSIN
The experiment in a line: Inhibition of CYP1A2. The test is classed as ADME.

For test [7], the target named is Prostaglandin E2 receptor EP2 subtype (Homo sapiens, UniProt P43116). Kind of test: Displacement of radioligand from human EP2 receptor.
The target in test [8] is T6, Prostaglandin G/H synthase 2 (Homo sapiens, UniProt P35354).
T6 sequence (P35354 whole entry): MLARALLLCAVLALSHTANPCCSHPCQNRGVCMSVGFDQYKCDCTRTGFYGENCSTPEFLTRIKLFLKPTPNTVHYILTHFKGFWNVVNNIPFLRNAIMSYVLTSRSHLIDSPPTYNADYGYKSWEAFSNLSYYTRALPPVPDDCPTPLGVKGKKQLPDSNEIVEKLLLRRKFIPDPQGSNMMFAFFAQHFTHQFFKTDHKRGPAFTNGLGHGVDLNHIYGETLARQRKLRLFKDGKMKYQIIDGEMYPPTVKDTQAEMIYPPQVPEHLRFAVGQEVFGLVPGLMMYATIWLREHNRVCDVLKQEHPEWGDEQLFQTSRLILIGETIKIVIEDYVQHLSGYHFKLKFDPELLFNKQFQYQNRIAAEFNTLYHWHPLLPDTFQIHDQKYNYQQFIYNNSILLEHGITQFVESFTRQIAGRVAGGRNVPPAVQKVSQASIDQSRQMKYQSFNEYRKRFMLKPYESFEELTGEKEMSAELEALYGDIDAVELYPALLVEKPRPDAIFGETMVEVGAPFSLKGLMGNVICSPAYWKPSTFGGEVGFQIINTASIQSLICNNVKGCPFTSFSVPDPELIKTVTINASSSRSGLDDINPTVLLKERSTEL
The experiment in a line: Inhibition of human COX2 in human whole blood by ELISA. The test is classed as tissue-based. An outline of the steps: (§1)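 Human whole blood; COX1 and COX2 inhibition read out in ELISA format.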

For test [9], the target named is Prostaglandin G/H synthase 1 (Homo sapiens, UniProt P23219). The experiment in a line: Inhibition of human COX1 in human whole blood by ELISA. It counts as tissue-based. The method in brief: as §1
Prostaglandin G/H synthase 1, sequence (P23219 whole entry): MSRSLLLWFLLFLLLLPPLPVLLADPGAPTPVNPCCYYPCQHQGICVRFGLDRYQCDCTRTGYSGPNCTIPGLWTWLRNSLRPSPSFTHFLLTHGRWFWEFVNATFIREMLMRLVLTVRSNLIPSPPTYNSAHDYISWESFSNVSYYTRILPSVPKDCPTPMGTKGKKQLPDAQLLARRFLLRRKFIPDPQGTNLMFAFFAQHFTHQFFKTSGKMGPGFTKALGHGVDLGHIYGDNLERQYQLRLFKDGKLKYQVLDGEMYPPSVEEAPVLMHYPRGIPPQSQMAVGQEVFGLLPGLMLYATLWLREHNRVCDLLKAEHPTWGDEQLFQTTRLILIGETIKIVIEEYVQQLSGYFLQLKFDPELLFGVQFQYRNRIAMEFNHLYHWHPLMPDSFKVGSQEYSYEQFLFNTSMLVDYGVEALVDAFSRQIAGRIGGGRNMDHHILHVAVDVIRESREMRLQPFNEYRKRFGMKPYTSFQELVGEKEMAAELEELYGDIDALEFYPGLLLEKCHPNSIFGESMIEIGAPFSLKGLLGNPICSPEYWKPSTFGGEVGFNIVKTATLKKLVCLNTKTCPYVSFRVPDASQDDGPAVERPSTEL

Prostaglandin F2-alpha receptor, sequence (P43088 whole entry): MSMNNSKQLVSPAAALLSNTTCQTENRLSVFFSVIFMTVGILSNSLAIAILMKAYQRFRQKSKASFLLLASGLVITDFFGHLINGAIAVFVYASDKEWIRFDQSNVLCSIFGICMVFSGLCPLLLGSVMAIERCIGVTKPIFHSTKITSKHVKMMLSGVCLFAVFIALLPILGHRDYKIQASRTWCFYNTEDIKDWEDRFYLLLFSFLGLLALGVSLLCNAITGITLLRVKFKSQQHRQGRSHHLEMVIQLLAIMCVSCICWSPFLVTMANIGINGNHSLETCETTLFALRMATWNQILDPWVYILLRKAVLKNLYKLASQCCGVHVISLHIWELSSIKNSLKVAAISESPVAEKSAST
Prostaglandin D2 receptor (Homo sapiens), sequence (Q13258 whole entry, looked up): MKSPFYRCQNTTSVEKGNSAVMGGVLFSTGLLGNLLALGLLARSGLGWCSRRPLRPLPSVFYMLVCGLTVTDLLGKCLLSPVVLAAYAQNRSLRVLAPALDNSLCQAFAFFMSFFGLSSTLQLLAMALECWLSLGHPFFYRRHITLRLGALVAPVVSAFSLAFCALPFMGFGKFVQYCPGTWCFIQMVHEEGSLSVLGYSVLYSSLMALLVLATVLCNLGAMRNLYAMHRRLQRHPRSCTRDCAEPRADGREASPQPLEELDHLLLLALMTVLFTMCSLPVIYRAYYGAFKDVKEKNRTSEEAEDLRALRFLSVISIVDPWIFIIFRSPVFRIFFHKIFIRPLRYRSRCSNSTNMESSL
Prostaglandin E2 receptor EP4 subtype, sequence (P35408 whole entry): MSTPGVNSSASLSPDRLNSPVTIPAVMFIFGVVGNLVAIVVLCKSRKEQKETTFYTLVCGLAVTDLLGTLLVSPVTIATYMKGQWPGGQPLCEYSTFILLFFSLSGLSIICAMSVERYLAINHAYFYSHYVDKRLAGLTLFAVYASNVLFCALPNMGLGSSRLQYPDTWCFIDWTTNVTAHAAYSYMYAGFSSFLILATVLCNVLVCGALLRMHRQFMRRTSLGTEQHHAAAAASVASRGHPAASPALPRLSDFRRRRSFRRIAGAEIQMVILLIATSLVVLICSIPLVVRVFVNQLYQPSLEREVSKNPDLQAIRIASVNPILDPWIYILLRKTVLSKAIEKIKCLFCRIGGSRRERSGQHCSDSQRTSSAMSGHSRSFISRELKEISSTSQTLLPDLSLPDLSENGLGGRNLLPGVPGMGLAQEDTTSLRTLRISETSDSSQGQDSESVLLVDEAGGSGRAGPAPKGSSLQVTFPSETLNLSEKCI
Prostaglandin E2 receptor EP2 subtype, sequence (P43116 whole entry): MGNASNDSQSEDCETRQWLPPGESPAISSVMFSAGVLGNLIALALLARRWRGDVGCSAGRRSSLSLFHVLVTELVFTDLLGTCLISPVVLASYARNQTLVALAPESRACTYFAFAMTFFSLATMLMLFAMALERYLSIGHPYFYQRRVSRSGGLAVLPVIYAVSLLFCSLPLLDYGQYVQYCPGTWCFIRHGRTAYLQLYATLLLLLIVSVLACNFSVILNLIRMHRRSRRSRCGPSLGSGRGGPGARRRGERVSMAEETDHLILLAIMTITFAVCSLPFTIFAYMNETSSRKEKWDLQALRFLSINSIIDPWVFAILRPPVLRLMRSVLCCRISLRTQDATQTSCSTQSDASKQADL

With `CCc1cccc(NC(=O)Nc2cccn(Cc3ccccc3Cl)c2=O)c1`, the Ki in [1] is 0.0501 µM; in [2], above 10 µM; in [3], above 10 µM; in [4], 0.158 µM; in test [5] it was above 10 µM; on Thromboxane A2 receptor, above 10 µM. In addition, the Ki at Cytochrome P450 1A2 was 2 µM; in [7], above 10 µM; in [8], above 100 µM; in [9] it was above 100 µM. Further, in test [6], the pKi was below 5.
